This note sets out measurements from ChEMBL document CHEMBL1127787, “1,2,3-Triazole-[2',5'-bis-O-(tert-butyldimethylsilyl)-beta-D- ribofuranosyl]-3'-spiro-5"-(4"-amino-1",2"-oxathiole 2",2"-dioxide) (TSAO) analogues: synthesis and anti-HIV-1 activity” (J Med Chem, 1994).

Structures are written as SMILES.

The test system of assay [1] is CCRF-CEM. The experiment in a line: Tested for the inhibitory activity of virus induced giant cell formation in HIV-1 infected CEM cells. The following applies: Homo sapiens. Type of assay: functional, cell-based.
Assay [2] has as its system CCRF-CEM. The experiment in a line: Tested for the inhibitory activity of virus induced giant cell formation in HIV-2 infected CEM cells. Type of assay: functional, cell-based. To be noted: Homo sapiens.
Assay [3] is filed under the species Homo sapiens. The experiment in a line: Inhibition of HIV-1Ba-L replication was measured after 14 days postvirus challenge by HIV-p24 ELISA at the dosage of 0.033 uM concentration in human macrophages. To be noted: 336 h. Type of assay: functional. An outline of the steps: (§1)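 Human monocyte/macrophages isolated by 5-day adherence to plastic (10^6 cells/well), >95% pure by esterase and Giemsa staining. Infected with 500 minimal infective doses/well of HIV-1/Ba-L. Compound added from 30 min before virus challenge. Virus excess removed at 48 h and medium renewed with compound. Virus production read by p24 ELISA at day 14. Data are the mean of two independent experiments.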

The species named for assay [4] is Homo sapiens. The experiment in a line: Inhibition of HIV-1Ba-L replication was measured after 14 days postvirus challenge by HIV-p24 ELISA at the dosage of 0.8 uM concentration in human macrophages. It is filed as functional. To be noted: 336 h. An outline of the steps:
as §1

The species named for assay [5] is Homo sapiens. The experiment in a line: Inhibition of HIV-1Ba-L replication was measured after 14 days postvirus challenge by HIV-p24 ELISA at the dosage of 3.3 uM concentration in human macrophages. Type of assay: functional. The following applies: 336 h. An outline of the steps: as §1
The species entered for assay [6] is Homo sapiens. The experiment in a line: Inhibition of HIV-1Ba-L replication was measured after 14 days postvirus challenge by HIV-p24 ELISA at the dosage of 0.16 uM concentration in human macrophages. It is filed as functional. The following applies: 336 h. An outline of the steps:
as §1

The test system of assay [7] is MT4. As to the kind of experiment: Tested for the inhibitory activity of HIV-1 infected MT-4 cells. To be noted: Homo sapiens. Type of assay: functional, cell-based. An outline of the steps: (§2)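 MT-4 cells (5 × 10^5/mL) grown in RPMI-1640 with 10% FCS, 2 mM L-glutamine and 0.075% NaHCO3. Infected with HIV-1 or HIV-2 at 100 CCID50/mL and mixed with compound dilutions (100 to 0.006 µg/mL). After 5 days viable cells were counted by trypan blue staining. EC50 is the concentration that reduces viable-cell loss in infected cultures by 50%.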

In assay [8] the test system is MT4. As to the kind of experiment: Tested for the inhibitory activity of HIV-2 infected MT-4 cells. It is filed as functional, cell-based. To be noted: Homo sapiens. An outline of the steps: as §2
For assay [9], the system named is MT4. As to the kind of experiment: Tested for the cytotoxic concentration required to reduce the number of viable mock infected MT-4 cells. To be noted: Homo sapiens. It is filed as functional. An outline of the steps: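 Mock-infected MT-4 cells (5 × 10^5/mL) in RPMI-1640 with 10% FCS were exposed to compound dilutions (100 to 0.006 µg/mL). Viable cells were counted by trypan blue at day 5; about 150-200 cells were counted in controls. CC50 is the concentration that reduces viable cell number by 50%.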

Assay [10] deals with MT4. The experiment in a line: Tested for the ratio between CC50 (MT-4) to EC50 (MT-4). It is filed as functional, Homo sapiens.
The species named for assay [11] is Homo sapiens. The experiment in a line: Inhibition of HIV-1Ba-L replication was measured after 14 days postvirus challenge by HIV-p24 ELISA at the dosage of 0.034 uM concentration in human macrophages. Type of assay: functional. To be noted: 336 h. An outline of the steps:
as §1

The species named for assay [12] is Homo sapiens. As to the kind of experiment: Inhibition of HIV-1Ba-L replication was measured after 14 days postvirus challenge by HIV-p24 ELISA at the dosage of 0.17 uM concentration in human macrophages. It is filed as functional. The following applies: 336 h. An outline of the steps:
as §1

Assay [13] is filed under the species Homo sapiens. As to the kind of experiment: Inhibition of HIV-1Ba-L replication was measured after 14 days postvirus challenge by HIV-p24 ELISA at the dosage of 0.85 uM concentration in human macrophages. It is filed as functional. To be noted: 336 h. An outline of the steps: as §1
For assay [14], the species on record is Homo sapiens. As to the kind of experiment: Inhibition of HIV-1Ba-L replication was measured after 14 days postvirus challenge by HIV-p24 ELISA at the dosage of 3.4 uM concentration in human macrophages. Type of assay: functional. To be noted: 336 h. An outline of the steps: as §1

Regarding `CN(C)C(=O)c1cnnn1[C@@H]1O[C@H](CO[Si](C)(C)C(C)(C)C)[C@@]2(OS(=O)(=O)C=C2N)[C@H]1O[Si](C)(C)C(C)(C)C`, the EC50 in the assay with CCRF-CEM [1] is 0.12 µM; with CCRF-CEM [2] it was over 7 µM; with MT4 [7] it was 0.06 µM; in the assay with MT4 [8] it was over 30 µM. For the same molecule, in the assay listed under Homo sapiens [3], the inhibition at 0.033 µM was found to be 0%. The same molecule came in with an inhibition at 0.8 µM in the assay filed under Homo sapiens [4] of over 99%. The molecule also had an inhibition at 3.3 µM in the assay filed under Homo sapiens [5] of over 99%. Moreover, the inhibition at 0.16 µM in the assay filed under Homo sapiens [6] is 42%. For the same molecule, in the assay on MT4 [9], the CC50 turned out to be 20 µM. In addition, the Ratio in the assay with MT4 [10] was found to be 335.
For the molecule `CCOC(=O)c1cn([C@@H]2O[C@H](CO[Si](C)(C)C(C)(C)C)[C@@]3(OS(=O)(=O)C=C3N)[C@H]2O[Si](C)(C)C(C)(C)C)nn1`, the EC50 is 0.54 µM in the assay on CCRF-CEM [1], over 165 µM in the assay with CCRF-CEM [2], 0.79 µM in the assay with MT4 [7] and at least 165 µM in the assay with MT4 [8]. The molecule also had an inhibition at 0.033 µM in the assay filed under Homo sapiens [3] of 0%. This molecule also showed an inhibition at 0.8 µM in the assay filed under Homo sapiens [4] of 98%. Further, the inhibition at 3.3 µM in the assay filed under Homo sapiens [5] was over 99%. For the same molecule, 0.16 µM produced 20% inhibition in the assay listed under Homo sapiens [6]. The CC50 in the assay with MT4 [9] was over 165 µM. The Ratio in the assay on MT4 [10] is on record as over 209.
On to `CCOC(OCC)c1cn([C@@H]2O[C@H](CO[Si](C)(C)C(C)(C)C)[C@@]3(OS(=O)(=O)C=C3N)[C@H]2O[Si](C)(C)C(C)(C)C)nn1`, for which the EC50 in the assay on CCRF-CEM [1] was over 150 µM; in the assay on CCRF-CEM [2], over 150 µM; in the assay with MT4 [7], 73 µM; in the assay with MT4 [8], over 150 µM. For the same molecule, in the assay on MT4 [9], the CC50 is over 150 µM. Moreover, the Ratio in the assay on MT4 [10] is over 2.1.
Turning to `CNC(=O)c1cn([C@@H]2O[C@H](CO[Si](C)(C)C(C)(C)C)[C@@]3(OS(=O)(=O)C=C3N)[C@H]2O[Si](C)(C)C(C)(C)C)nn1`, the EC50 with CCRF-CEM [1] is 1.2 µM; in the assay on CCRF-CEM [2], over 7 µM; in the assay with MT4 [7], 0.41 µM; with MT4 [8], over 7 µM. This molecule also had a CC50 with MT4 [9] of 12 µM. In the assay with MT4 [10], the Ratio is 28.8.
Turning to `CCCCc1cn([C@@H]2O[C@H](CO[Si](C)(C)C(C)(C)C)[C@@]3(OS(=O)(=O)C=C3N)[C@H]2O[Si](C)(C)C(C)(C)C)nn1`, the EC50 with CCRF-CEM [1] was 1.5 µM; in the assay with CCRF-CEM [2] it was over 7 µM; in the assay with MT4 [7], 2.6 µM; with MT4 [8] it was over 170 µM. Also, half-maximal cytotoxicity in the assay on MT4 [9] (CC50) was put at 107 µM. Further, the Ratio in the assay with MT4 [10] is reported as 41.
On to `COC(=O)c1cn([C@@H]2O[C@H](CO[Si](C)(C)C(C)(C)C)[C@@]3(OS(=O)(=O)C=C3NC(C)=O)[C@H]2O[Si](C)(C)C(C)(C)C)nn1`, for which the concentration giving a half-maximal response (EC50) was 28 µM with CCRF-CEM [1], over 32 µM with CCRF-CEM [2], at least 32 µM with MT4 [7] and over 32 µM in the assay on MT4 [8]. In the assay on MT4 [9], this molecule returned a CC50 of 56 µM. In the assay on MT4 [10], the Ratio result was “<=1.7”.
As to `CCCc1cn([C@@H]2O[C@H](CO[Si](C)(C)C(C)(C)C)[C@@]3(OS(=O)(=O)C=C3N)[C@H]2O[Si](C)(C)C(C)(C)C)nn1`, the EC50 in the assay on CCRF-CEM [1] is 1.3 µM; with CCRF-CEM [2] it was over 35 µM; in the assay on MT4 [7], 0.92 µM; with MT4 [8], over 170 µM. The molecule further yielded an inhibition at 0.034 µM in the assay listed under Homo sapiens [11] of 0%. In addition, the inhibition at 0.17 µM in the assay filed under Homo sapiens [12] was 12%. In the assay filed under Homo sapiens [13], at 0.85 µM the inhibition was 42%. Further, 3.4 µM produced 67% inhibition in the assay filed under Homo sapiens [14]. Also, in the assay with MT4 [9], the CC50 is over 170 µM. In addition, the Ratio with MT4 [10] is on record as over 185.
